Measurements: ChEMBL document CHEMBL1126632, “Synthesis and dopamine antagonist activity of 2-thioether derivatives of the ergoline ring system” (J Med Chem, 1993)

Legend:
Type in all cases: functional
Rattus norvegicus [1] = experiment: Conditioned avoidance response in rats after oral administration
Method in brief: (§1)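 Wistar rats (120-130 g) trained in a shuttle box to cross on a 5-s buzzer; failure within 1 s after the buzzer gave a mild shock. Only well-conditioned animals were used, in groups of five, dosed orally 1 h 50 min before testing. After 10-min habituation they were tested for 20 min. Blockade = shocks received as % of stimuli; EDmin reported.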

Rattus norvegicus [2] = experiment: Compound was tested for the presence of catalepsy (CAT) in rats after oral administration; ip administration
Mus musculus = experiment: Tested for the apomorphine climbing behavior in mice after oral administration
Method in brief: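 Female TO mice (20-25 g), groups of eight, dosed orally with compound or vehicle, then habituated 60 min in wire-mesh cylinders. Apomorphine 2.5 mg/kg sc given; from 10 min later, climbing scored 0-4 (paws on cage) at 5-min intervals for 20 min.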

Rattus norvegicus [3] = experiment: Compound was tested for the Conditioned avoidance response (CAR) in rats after oral administration; ip administration
Rattus norvegicus [4] = experiment: Percent change in serum prolactin in adult male Dawley rats after intraperitoneal administration.
Method in brief: (§2)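 Adult male Sprague-Dawley rats, groups of 10, given compound in 0.5% lactic acid or vehicle ip 2 h before decapitation. Trunk blood clotted at 4 °C and centrifuged. Serum prolactin measured by NIAMDD radioimmunoassay kit against rat prolactin reference NIAMDD-RP-1. Result expressed as % change from controls run in the same experiment. Means compared by Student's test.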

Rattus norvegicus [5] = experiment: Tested for the amphetamine induced stereotyped behavior in rats after oral administration
Method in brief: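 Wistar rats, groups of eight, given d-amphetamine sulfate 10 mg/kg ip 1 h after test compound. Stereotypy scored 1-8 at eight time points up to 4 h, and the group mean taken at each time. EDmin = lowest dose reducing stereotypy by more than 25% versus amphetamine-treated controls.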

Rattus norvegicus [6] = experiment: Tested for the presence of catalepsy(CAT) in rats after oral administration
Method in brief: (§3)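 Wistar rats (180-190 g), groups of eight, compound given orally in distilled water or 0.5% carboxymethyl cellulose. Front paws placed on a 1.5 cm rod 7 cm high at 0.5, 1, 1.5, 2, 3, 4 and 5 h; time held recorded up to 20 min and scored 0-5. Maximum score per animal summed (group maximum 40); EDmin = lowest dose exceeding a threshold score.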

Rattus norvegicus [7] = species on record: Rattus norvegicus; experiment: Compound was tested for the Conditioned avoidance response (CAR) in rats; method in brief: as §1
Rattus norvegicus [8] = experiment: % change in serum prolactin in adult male Dawley rats after intraperitoneal administration.; method in brief: as §2
Rattus norvegicus [9] = experiment: Compound was tested for the presence of catalepsy (CAT) in rats after oral administration; method in brief: as §3
Rattus norvegicus [10] = species on record: Rattus norvegicus; experiment: Compound was tested for the % change in serum prolactin in adult male Dawley rats.(not significant); method in brief: as §2

C[C@@H]1C[C@@H]2c3cccc4[nH]cc(c34)C[C@H]2N(C)C1
EDmin (Rattus norvegicus [1]): >40 mg/kg

CSc1[nH]c2cc(O)cc3c2c1C[C@@H]1[C@@H]3C=C(C)CN1C
EDmin (Rattus norvegicus [2]): 25 mg/kg
EDmin (Mus musculus): 25 mg/kg
EDmin (Rattus norvegicus [3]): 25 mg/kg
Change (Rattus norvegicus [4]): -50%

CSc1[nH]c2cccc3c2c1C[C@@H]1[C@@H]3C[C@@H](C)CN1C
EDmin (Rattus norvegicus [5]): 5 mg/kg
EDmin (Rattus norvegicus [1]): 5 mg/kg
EDmin (Rattus norvegicus [6]): 20 mg/kg
EDmin (Mus musculus): 40 mg/kg
Change (Rattus norvegicus [4]): 570%

CCSc1[nH]c2cccc3c2c1C[C@@H]1[C@@H]3C=C(C)CN1C
EDmin (Rattus norvegicus [1]): 25 mg/kg
EDmin (Rattus norvegicus [6]): 40 mg/kg
EDmin (Mus musculus): >100 mg/kg
Change (Rattus norvegicus [4]): 67%

CSc1[nH]c2cccc3c2c1C[C@@H]1[C@@H]3C=C(CO)CN1C
EDmin (Rattus norvegicus [2]): 12.5 mg/kg
EDmin (Mus musculus): >25 mg/kg
EDmin (Rattus norvegicus [3]): 6 mg/kg
Change (Rattus norvegicus [4]): 481%

CSc1[nH]c2cccc3c2c1C[C@@H]1[C@@H]3C[C@H](C)CN1C
EDmin (Rattus norvegicus [1]): 40 mg/kg
EDmin (Mus musculus): >25 mg/kg
Change (Rattus norvegicus [4]): 63%

CCN1CC(C)=C[C@@H]2c3cccc4[nH]c(SC)c(c34)C[C@H]21
EDmin (Rattus norvegicus [1]): 25 mg/kg
EDmin (Mus musculus): 100 mg/kg
Change (Rattus norvegicus [4]): -65%

CC1=C[C@@H]2c3cccc4[nH]c(Sc5ccccc5)c(c34)C[C@H]2N(C)C1
EDmin (Rattus norvegicus [5]): 20 mg/kg
EDmin (Rattus norvegicus [1]): 2.5 mg/kg
EDmin (Rattus norvegicus [6]): 10 mg/kg
EDmin (Mus musculus): 25 mg/kg
Change (Rattus norvegicus [4]): 141%

CCCSc1[nH]c2cccc3c2c1C[C@@H]1[C@@H]3C[C@@H](C)CN1C
EDmin (Rattus norvegicus [1]): >50 mg/kg
Change (Rattus norvegicus [4]): 76%

CC1=C[C@@H]2c3cccc4[nH]c([S+](C)[O-])c(c34)C[C@H]2N(C)C1 (stereo partly specified)
EDmin (Rattus norvegicus [1]): >50 mg/kg
EDmin (Mus musculus): >100 mg/kg
Change (Rattus norvegicus [4]): 98%

CC1=C[C@@H]2c3cccc4[nH]c(SC(C)C)c(c34)C[C@H]2N(C)C1
EDmin (Rattus norvegicus [5]): 10 mg/kg
EDmin (Rattus norvegicus [1]): 10 mg/kg
EDmin (Rattus norvegicus [7]): 2.5 mg/kg
Change (Rattus norvegicus [4]): 132%

CCCCCCSc1[nH]c2cccc3c2c1C[C@@H]1[C@@H]3C=C(C)CN1C
EDmin (Rattus norvegicus [1]): 50 mg/kg
EDmin (Mus musculus): >100 mg/kg
Change (Rattus norvegicus [4]): -4%

CC1=C[C@@H]2c3cccc4[nH]c(Sc5ccc(Cl)cc5)c(c34)C[C@H]2N(C)C1
EDmin (Rattus norvegicus [1]): 100 mg/kg
EDmin (Mus musculus): >100 mg/kg

CC1=C[C@@H]2c3cccc4[nH]c(S(C)(=O)=O)c(c34)C[C@H]2N(C)C1
EDmin (Rattus norvegicus [1]): >50 mg/kg
Change (Rattus norvegicus [8]): 30%
EDmin (Mus musculus): >100 mg/kg

CCCN1CC(C)=C[C@@H]2c3cccc4[nH]c(SC)c(c34)C[C@H]21
EDmin (Mus musculus): >50 mg/kg
Change (Rattus norvegicus [4]): -74%

COc1ccc(Sc2[nH]c3cccc4c3c2C[C@@H]2[C@@H]4C=C(C)CN2C)cc1
EDmin (Rattus norvegicus [1]): >80 mg/kg
Change (Rattus norvegicus [8]): 31%
EDmin (Mus musculus): >100 mg/kg

C[C@H]1C[C@@H]2c3cccc4[nH]cc(c34)C[C@H]2N(C)C1
EDmin (Rattus norvegicus [1]): >50 mg/kg

CCCSc1[nH]c2cccc3c2c1C[C@@H]1[C@@H]3C=C(C)CN1C
EDmin (Mus musculus): >50 mg/kg

C[C@H]1C[C@@H]2c3cccc4[nH]c(Sc5ccccc5)c(c34)C[C@H]2N(C)C1
EDmin (Rattus norvegicus [1]): >50 mg/kg
EDmin (Mus musculus): >50 mg/kg
Change (Rattus norvegicus [4]): 15%

CSc1c2c3c(cccc3n1CO)[C@H]1C=C(C)CN(C)[C@@H]1C2
EDmin (Rattus norvegicus [1]): 20 mg/kg
EDmin (Rattus norvegicus [9]): 80 mg/kg
EDmin (Mus musculus): >100 mg/kg
Change (Rattus norvegicus [4]): 91%

CSc1[nH]c2cccc3c2c1C[C@H]1NCC(C)=C[C@H]31
EDmin (Rattus norvegicus [1]): >50 mg/kg
Change (Rattus norvegicus [8]): 24%
EDmin (Mus musculus): 50 mg/kg

CSc1[nH]c2cccc3c2c1C[C@@H]1[C@@H]3C=C(C)CN1C
EDmin (Rattus norvegicus [5]): 5 mg/kg
EDmin (Rattus norvegicus [1]): 2.5 mg/kg
EDmin (Rattus norvegicus [6]): 10 mg/kg
EDmin (Mus musculus): 50 mg/kg
Change (Rattus norvegicus [4]): 532%

CCCN1C[C@H](C)C[C@@H]2c3cccc4[nH]c(SC)c(c34)C[C@H]21
EDmin (Rattus norvegicus [1]): >50 mg/kg

CSc1c2c3c(cccc3n1C)[C@H]1C=C(C)CN(C)[C@@H]1C2
EDmin (Rattus norvegicus [1]): 100 mg/kg
EDmin (Mus musculus): 100 mg/kg
Change (Rattus norvegicus [10]): -23%

CC1=C[C@@H]2c3cccc4[nH]c(SCc5ccccc5)c(c34)C[C@H]2N(C)C1
EDmin (Rattus norvegicus [1]): 25 mg/kg
Change (Rattus norvegicus [8]): -9%
EDmin (Rattus norvegicus [6]): 80 mg/kg
EDmin (Mus musculus): 100 mg/kg

C[C@@H]1C[C@@H]2c3cccc4[nH]c(Sc5ccccc5)c(c34)C[C@H]2N(C)C1
EDmin (Rattus norvegicus [5]): 20 mg/kg
EDmin (Rattus norvegicus [1]): 20 mg/kg
EDmin (Rattus norvegicus [7]): 10 mg/kg
Change (Rattus norvegicus [4]): 106%

CN(C)CCCN1c2ccccc2Sc2ccc(Cl)cc21 [CHLORPROMAZINE]
EDmin (Rattus norvegicus [1]): 10 mg/kg
EDmin (Rattus norvegicus [9]): 10 mg/kg

CN1CCN(C2=Nc3cc(Cl)ccc3Nc3ccccc32)CC1 [CLOZAPINE]
EDmin (Rattus norvegicus [5]): 40 mg/kg
EDmin (Rattus norvegicus [1]): 30 mg/kg
EDmin (Rattus norvegicus [9]): 80 mg/kg
EDmin (Mus musculus): 20 mg/kg
Change (Rattus norvegicus [4]): 1.6%

O=C(CCCN1CCC(O)(c2ccc(Cl)cc2)CC1)c1ccc(F)cc1 [HALOPERIDOL]
EDmin (Rattus norvegicus [1]): 0.5 mg/kg
EDmin (Rattus norvegicus [9]): 0.5 mg/kg
EDmin (Mus musculus): 1 mg/kg
Change (Rattus norvegicus [4]): 1413%
